Test results reported in ChEMBL document CHEMBL2073777, “Characterization of ochratoxin A transport by human organic anion transporters” (Life Sci, 2001).

Legend:
Type in all cases: functional, cell-based
[1] = target: T1, Organic anion transporter 3 (Homo sapiens, UniProt Q8TCC7); experiment: TP_TRANSPORTER: inhibition of Ochratoxin A uptake (OTA: 1 uM, Aspartame: 200 uM) in OAT3-expressing S2 cells; conditions: s2, 200 µM
T1 sequence (Q8TCC7 whole entry): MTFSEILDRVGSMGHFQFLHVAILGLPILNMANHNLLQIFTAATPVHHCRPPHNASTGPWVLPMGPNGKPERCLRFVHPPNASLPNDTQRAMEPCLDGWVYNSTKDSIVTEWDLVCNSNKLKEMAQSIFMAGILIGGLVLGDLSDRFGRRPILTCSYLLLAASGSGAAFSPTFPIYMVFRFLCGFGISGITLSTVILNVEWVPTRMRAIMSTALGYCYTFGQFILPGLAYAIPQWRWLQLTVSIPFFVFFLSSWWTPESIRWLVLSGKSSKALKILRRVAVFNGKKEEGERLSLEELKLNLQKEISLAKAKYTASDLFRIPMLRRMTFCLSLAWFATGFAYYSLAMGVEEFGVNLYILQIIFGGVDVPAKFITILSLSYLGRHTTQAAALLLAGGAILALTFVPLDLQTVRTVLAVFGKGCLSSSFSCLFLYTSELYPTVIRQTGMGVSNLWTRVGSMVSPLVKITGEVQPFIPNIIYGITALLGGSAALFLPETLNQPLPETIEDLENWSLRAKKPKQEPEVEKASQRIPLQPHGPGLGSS
Summary of the method: (§1)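 Mouse proximal tubule second-segment (S2) cells stably expressing human OAT1 or OAT3. Uptake of [³H]-labelled ochratoxin A was measured with and without added OAT substrates as inhibitors.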

[2] = target: T2, Solute carrier family 22 member 6 (Homo sapiens, UniProt Q4U2R8); experiment: TP_TRANSPORTER: inhibition of Ochratoxin A uptake (OTA: 1 uM, Aspartame: 200 uM) in OAT1-expressing S2 cells; conditions: s2, 200 µM; summary of the method: as §1
T2 sequence (Q4U2R8 whole entry): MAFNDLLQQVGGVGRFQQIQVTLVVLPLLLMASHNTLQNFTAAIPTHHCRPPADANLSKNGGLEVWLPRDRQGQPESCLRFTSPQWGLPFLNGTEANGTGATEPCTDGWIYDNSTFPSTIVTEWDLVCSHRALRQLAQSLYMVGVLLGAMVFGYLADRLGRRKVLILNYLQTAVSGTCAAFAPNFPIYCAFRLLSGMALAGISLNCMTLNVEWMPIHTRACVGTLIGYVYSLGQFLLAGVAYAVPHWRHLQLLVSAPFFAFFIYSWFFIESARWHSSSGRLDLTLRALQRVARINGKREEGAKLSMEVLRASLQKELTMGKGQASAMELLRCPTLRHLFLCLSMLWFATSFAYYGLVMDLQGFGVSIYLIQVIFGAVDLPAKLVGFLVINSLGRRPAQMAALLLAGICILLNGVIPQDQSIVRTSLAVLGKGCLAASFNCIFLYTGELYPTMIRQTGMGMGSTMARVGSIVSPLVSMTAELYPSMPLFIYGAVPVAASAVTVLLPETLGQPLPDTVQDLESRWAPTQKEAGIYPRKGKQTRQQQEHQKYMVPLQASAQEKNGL

[3] = target: T3, OAT3 (Organic anion transporter 3) (Homo sapiens, UniProt Q8TCC7); experiment: TP_TRANSPORTER: uptake in OAT3-expressing S2 cells; conditions: mouse, S2 cells that express OAT3
T3 sequence (Q8TCC7 whole entry): T1 sequence (Q8TCC7 whole entry)
Summary of the method: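 S2 proximal tubule cells from mice stably expressing human OAT3. [³H]-ochratoxin A uptake was followed over time and concentration, and the apparent Km was taken from the saturable uptake.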

[4] = target: T1, Organic anion transporter 3; experiment: TP_TRANSPORTER: inhibition of Ochratoxin A uptake in OAT3-expressing S2 cells
[5] = target: T1, Organic anion transporter 3; experiment: TP_TRANSPORTER: inhibition of Ochratoxin A uptake (OTA: 1 uM, Indomethacin: 200 uM) in OAT3-expressing S2 cells; conditions: mouse, s2, 200 µM; summary of the method: as §1
[6] = target: T2, Solute carrier family 22 member 6; experiment: TP_TRANSPORTER: inhibition of Ochratoxin A uptake (OTA: 1 uM, Indomethacin: 200 uM) in OAT1-expressing S2 cells; conditions: mouse, s2, 200 µM; summary of the method: as §1
[7] = target: T1, Organic anion transporter 3; experiment: TP_TRANSPORTER: inhibition of Ochratoxin A uptake (OTA: 1 uM, PCG: 200 uM) in OAT3-expressing S2 cells; conditions: mouse, s2, 200 µM; summary of the method: as §1

COC(=O)[C@H](Cc1ccccc1)NC(=O)[C@@H](N)CC(=O)O
Activity [1]: is not an inhibitor [-] | Activity [2]: is not an inhibitor [-]

C[C@@H]1Cc2c(Cl)cc(C(=O)N[C@@H](Cc3ccccc3)C(=O)O)c(O)c2C(=O)O1 [3R14S-OCHRATOXIN A]
Km [3]: 0.75 µM

CC1=C2C(=CO[C@H](C)[C@H]2C)C(O)=C(C(=O)O)C1=O [CITRININ]
Ki [4]: 15.4 µM

COc1ccc2c(c1)c(CC(=O)O)c(C)n2C(=O)c1ccc(Cl)cc1 [INDOMETHACIN]
Activity [5]: inhibitor [(at a rough estimate) 15 % of control] | Activity [6]: inhibitor [(at a rough estimate) 25 % of control]

CCCCCCCC(=O)O [OCTANOIC ACID]
Ki [4]: 8.6 µM

CC1(C)S[C@@H]2[C@H](NC(=O)Cc3ccccc3)C(=O)N2[C@H]1C(=O)O [PENICILLIN G]
Activity [7]: inhibitor [(at a rough estimate) 35 % of control]

CN1C(C(=O)Nc2ccccn2)=C(O)c2ccccc2S1(=O)=O [PIROXICAM]
Ki [4]: 4.88 µM
